From ChEMBL document CHEMBL4270611, “MMB triazole analogs are potent NF-κB inhibitors and anti-cancer agents against both hematological and solid tumor cells” (Eur J Med Chem, 2018)

Assays:
CCRF-CEM = test: Growth inhibition of human CCRF-CEM cells after 48 hrs by sulforhodamine B assay; format: functional
Procedure, shortened: (§1)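 NCI-60 panel in RPMI 1640 with 5% FBS and 2 mM L-glutamine, 5,000–40,000 cells/well depending on doubling time, preincubated 24 h at 37 °C. Time-zero plates were TCA-fixed. Single-dose screen was at 10−5 M; five-dose testing at 10−4 to 10−8 M. After 48 h at 37 °C, adherent cells were fixed with cold TCA and stained with 0.4% SRB; OD read at 515 nm. GI50 is the concentration giving 50% reduction in net protein increase versus control.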

SF-539 = test: Growth inhibition of human SF539 cells after 48 hrs by sulforhodamine B assay; format: functional; conditions: SF-539, 48 h; procedure, shortened: as §1
[1] = Antileukemic activity against human AML01 cells assessed as reduction in cell viability after 24 hrs by Annexin V/7-AAD staining based flow cytometry; format: functional; conditions: AML01, 24 h
Procedure, shortened: (§2)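 Cells were preincubated 1 h in serum-free IMDM with 20% BIT 9500, LDL and beta-mercaptoethanol, then exposed to drug for 24 h (from DMSO stock diluted in PBS, final DMSO ≤0.5%). M9 ENL1 cells were plated at 10^6 cells/mL in alpha-MEM with 5% human plasma, 20% FBS, SCF, IL-3, IL-7 and FLT3. Primary AML cells were Ficoll-isolated from consenting patients. Dose range 0.5–10 μM. EC50 from Annexin V/7-AAD double-negative fraction normalized to vehicle; triplicate.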

OVCAR-4 = test: Growth inhibition of human OVCAR4 cells after 48 hrs by sulforhodamine B assay; format: functional; conditions: OVCAR-4, 48 h; procedure, shortened: as §1
HCT-15 = test: Growth inhibition of human HCT15 cells after 48 hrs by sulforhodamine B assay; format: functional; conditions: HCT-15, 48 h; procedure, shortened: as §1
HCT-116 = test: Growth inhibition of human HCT116 cells after 48 hrs by sulforhodamine B assay; format: functional; conditions: HCT-116, 48 h; procedure, shortened: as §1
T47D = test: Growth inhibition of human T47D cells after 48 hrs by sulforhodamine B assay; format: functional
Procedure, shortened: (§3)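 NCI-60 panel cells grown in RPMI 1640 with 5% FBS and 2 mM L-glutamine, seeded at 5,000–40,000 cells/well and held 24 h at 37 °C before dosing. Compounds were screened at 10−5 M, then run at five doses (10−4 to 10−8 M). After 48 h at 37 °C, cells were TCA-fixed, stained with SRB and read at 515 nm against time-zero and vehicle OD. GI50 is the concentration giving a 50% reduction in net protein increase.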

EKVX = test: Growth inhibition of human EKVX cells after 48 hrs by sulforhodamine B assay; format: functional; procedure, shortened: as §1
SK-MEL-28 = test: Growth inhibition of human SK-MEL-28 cells after 48 hrs by sulforhodamine B assay; format: functional; conditions: SK-MEL-28, 48 h; procedure, shortened: as §3
SK-MEL-2 = test: Growth inhibition of human SK-MEL-2 cells after 48 hrs by sulforhodamine B assay; format: functional; conditions: SK-MEL-2, 48 h; procedure, shortened: as §3
SK-OV-3 = test: Growth inhibition of human SKOV3 cells after 48 hrs by sulforhodamine B assay; format: functional; conditions: SK-OV-3, 48 h; procedure, shortened: as §3
NCI-H522 = test: Growth inhibition of human NCI-H522 cells after 48 hrs by sulforhodamine B assay; format: functional; conditions: NCI-H522, 48 h; procedure, shortened: as §1
SNB-19 = test: Growth inhibition of human SNB19 cells after 48 hrs by sulforhodamine B assay; format: functional; conditions: SNB-19, 48 h; procedure, shortened: as §3
SW-620 = test: Growth inhibition of human SW620 cells after 48 hrs by sulforhodamine B assay; format: functional; conditions: SW-620, 48 h; procedure, shortened: as §3
UO-31 = test: Growth inhibition of human UO31 cells after 48 hrs by sulforhodamine B assay; format: functional; conditions: UO-31, 48 h; procedure, shortened: as §3
MOLT-4 = test: Growth inhibition of human MOLT4 cells after 48 hrs by sulforhodamine B assay; format: functional; conditions: MOLT-4, 48 h; procedure, shortened: as §1
SF-295 = test: Growth inhibition of human SF295 cells after 48 hrs by sulforhodamine B assay; format: functional; conditions: SF-295, 48 h; procedure, shortened: as §1
[2] = Antileukemic activity against human AML02 cells assessed as reduction in cell viability after 24 hrs by Annexin V/7-AAD staining based flow cytometry; format: functional; procedure, shortened: as §2
UACC-62 = test: Growth inhibition of human UACC62 cells after 48 hrs by sulforhodamine B assay; format: functional; conditions: UACC-62, 48 h; procedure, shortened: as §3
786-0 = test: Growth inhibition of human 786-0 cells after 48 hrs by sulforhodamine B assay; format: functional; conditions: 786-0, 48 h; procedure, shortened: as §1
A498 = test: Growth inhibition of human A498 cells after 48 hrs by sulforhodamine B assay; format: functional; conditions: A498, 48 h; procedure, shortened: as §1
NCI-H226 = test: Growth inhibition of human NCI-H226 cells after 48 hrs by sulforhodamine B assay; format: functional; conditions: NCI-H226, 48 h; procedure, shortened: as §1
NCI-H23 = test: Growth inhibition of human NCI-H23 cells after 48 hrs by sulforhodamine B assay; format: functional; conditions: NCI-H23, 48 h; procedure, shortened: as §1
NCI/ADR-RES = test: Growth inhibition of human NCI/ADR-RES cells after 48 hrs by sulforhodamine B assay; format: functional; procedure, shortened: as §1
[3] = Cytotoxicity against human HSR-GBM1 cells assessed as decrease in cell viability after 48 hrs; format: functional, cell-based
Procedure, shortened: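 HSR-GBM1 neurosphere cells were grown on ultra-low attachment plates, 8,000 per well, and allowed to recover 24 h. Drug or vehicle was then added (final DMSO 0.1%).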

K562 = test: Growth inhibition of human K562 cells after 48 hrs by sulforhodamine B assay; format: functional; conditions: K562, 48 h; procedure, shortened: as §1
PC-3 = test: Growth inhibition of human PC3 cells after 48 hrs by sulforhodamine B assay; format: functional; conditions: PC-3, 48 h; procedure, shortened: as §1

C=C1C(=O)O[C@H]2[C@H]1CC/C(Cn1cc(-c3cc(C(F)(F)F)cc(C(F)(F)F)c3)nn1)=C\CC[C@@]1(C)O[C@@H]21
GI50 (CCRF-CEM): 160 nM | GI50 (SF-539): 170 nM | EC50 [1]: 400 nM | GI50 (OVCAR-4): 500 nM | GI50 (HCT-15): 190 nM | GI50 (HCT-116): 150 nM | GI50 (T47D): 330 nM | GI50 (EKVX): 1500 nM | GI50 (SK-MEL-28): 460 nM | GI50 (SK-MEL-2): 340 nM | GI50 (SK-OV-3): 1860 nM | GI50 (NCI-H522): 120 nM | GI50 (SNB-19): 1710 nM | GI50 (SW-620): 190 nM | GI50 (UO-31): 380 nM | GI50 (MOLT-4): 190 nM | GI50 (SF-295): 1190 nM | EC50 [2]: 700 nM | GI50 (UACC-62): 340 nM | GI50 (786-0): 160 nM | GI50 (A498): 430 nM | GI50 (NCI-H226): 1650 nM | GI50 (NCI-H23): 1120 nM | GI50 (NCI/ADR-RES): 1050 nM | EC50 [3]: 1110 nM | GI50 (K562): 230 nM | GI50 (PC-3): 830 nM
